The test system of one data set is LLC-MK2. In words: Cytotoxicity against rhesus monkey LLC-MK2 cells at 9 uM after 3 days by MTT assay. It is filed as cell-based, Macaca mulatta. The conditions noted are these: llc-mk2, 72 h. The method, boiled down: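 Serial peptide dilutions in hMPV infection medium applied to LLC-MK2 cells for 3 days. MTT (1 mg/ml) added for 2 h at 37°C, dye solubilized in acidic isopropanol, absorbance read at 570. Absorbance below that of control cells taken as cytotoxicity.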
A general note: Formazan colour is commonly taken as a measure of viable cells.

A further data set concerns Human metapneumovirus. The data set can be described thus: Antiviral activity against hMPV C-85473 infected in rhesus monkey LLC-MK2 cells after 3 days by RT-PCR. Particulars: C-85473, LLC-MK2, 72 h. It counts as functional, organism-based. An outline of the steps: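 Twofold serial dilutions of peptide mixed with 107 TCID50 virus in infection medium (Opti-MEM with 2 µg/ml trypsin) and added to LLC-MK2 cells. After 2 h, medium replaced with fresh medium containing the same peptide dilutions. Supernatants collected on day 3 and N gene quantified by real-time RT-PCR (TaqMan). IC50 from triplicate experiments.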

The species entered for data set [1] is Mus musculus. In words: Effect on airway obstruction in hMPV infected BALB/c mouse assessed as decrease in enhanced pause treated simultaneously with viral challenge.
The species named for data set [2] is Mus musculus. In words: Effect on pulmonary inflammation in BALB/c mouse lung assessed as change in peribronchiolar inflammation after 5 days by histopathological analysis. It counts as functional, organism-based. An outline of the steps:
(§1)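 Female BALB/c mice, 4-6 weeks old, received intranasal hMPV C-85473 (2 x 106 TCID50/ml, 70 µl) or PBS, with or without 7 µM synthetic peptide by the same route. Six lungs/group taken on day 5, fixed in 10% buffered formalin, paraffin-embedded, cut at 5 µm, stained with H&E. Each inflammation type scored on a 0-4 scale.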

Data set [3] is filed under the species Mus musculus. The data set can be described thus: Effect on pulmonary inflammation in BALB/c mouse lung assessed as change in perivascular inflammation after 5 days by histopathological analysis. It is filed as functional, organism-based. The method, boiled down: as §1

The source made the active and inactive calls. The rule behind the calls is not given here. Where a SMILES comes first, the peptide text is derived from it.

As a reminder, the IC50 is the concentration needed to halve the response being measured. Regarding `CC[C@H](C)[C@H](NC(=O)[C@H](CCCNC(=N)N)NC(=O)[C@H](CC(N)=O)NC(=O)[C@H](CO)NC(=O)[C@H](CCC(N)=O)NC(=O)[C@H](CC(=O)O)NC(=O)[C@@H](NC(=O)[C@H](CC(C)C)NC(=O)[C@H](C)NC(=O)[C@H](CCC(N)=O)NC(=O)[C@H](CO)NC(=O)[C@H](CC(N)=O)NC(=O)[C@H](CCC(=O)O)NC(=O)[C@@H](NC(=O)[C@H](CO)NC(=O)[C@H](CCC(=O)O)NC(=O)[C@H](Cc1ccccc1)NC(=O)[C@@H](NC(=O)[C@H](CCC(N)=O)NC(=O)[C@H](CC(=O)O)NC(=O)[C@H](CC(C)C)NC(=O)[C@H](C)NC(=O)[C@@H](NC(=O)[C@H](CC(N)=O)NC(=O)[C@H](Cc1ccccc1)NC(=O)[C@H](CCC(N)=O)NC(=O)[C@H](CC(=O)O)NC(=O)[C@H](CCC(=O)O)NC(=O)[C@@H]1CCCN1)C(C)C)C(C)C)[C@@H](C)CC)C(C)C)C(=O)N[C@@H](CC(C)C)C(=O)N[C@@H](CO)C(=O)N[C@@H](CO)C(=O)N[C@@H](C)C(=O)N[C@@H](CCC(=O)O)C(=O)N[C@@H](CCCCN)C(=O)NCC(=O)N[C@@H](CC(N)=O)C(=O)N[C@H](C(=O)NCC(=O)O)[C@@H](C)O` (H-PEDQFNVALDQVFESIENSQALVDQSNRILSSAEKGNTG-OH), the Activity entry in the data set with LLC-MK2 was “Not Active”. The same compound gave an IC50 in the data set with Human metapneumovirus of 3.31 µM.
The corresponding values for `CC[C@H](C)[C@H](NC(=O)[C@H](CCCNC(=N)N)NC(=O)[C@H](CC(N)=O)NC(=O)[C@H](CO)NC(=O)[C@H](CCC(N)=O)NC(=O)[C@H](CC(=O)O)NC(=O)[C@@H](NC(=O)[C@H](CC(C)C)NC(=O)[C@H](C)NC(=O)[C@H](CCC(N)=O)NC(=O)[C@H](CO)NC(=O)[C@H](CC(N)=O)NC(=O)[C@H](CCC(=O)O)NC(=O)[C@@H](NC(=O)[C@H](CO)NC(=O)[C@H](CCC(=O)O)NC(=O)[C@H](Cc1ccccc1)NC(=O)[C@@H](NC(=O)[C@H](CCC(N)=O)NC(=O)[C@H](CC(=O)O)NC(=O)[C@H](CC(C)C)NC(=O)[C@H](C)NC(=O)[C@@H](NC(=O)[C@H](CC(N)=O)NC(=O)[C@@H](N)Cc1ccccc1)C(C)C)C(C)C)[C@@H](C)CC)C(C)C)C(=O)N[C@@H](CC(C)C)C(=O)N[C@@H](CO)C(=O)N[C@@H](CO)C(=O)N[C@@H](C)C(=O)N[C@@H](CCC(=O)O)C(=O)O` (H-FNVALDQVFESIENSQALVDQSNRILSSAE-OH) are “Not Active” and more than 9 µM.
The corresponding values for `CC[C@H](C)[C@H](NC(=O)[C@H](C)NC(=O)[C@@H](NC(=O)[C@@H](NC(=O)[C@H](CCC(=O)O)NC(=O)[C@H](CO)NC(=O)[C@H](CCC(=O)O)NC(=O)[C@@H](N)CC(C)C)C(C)C)[C@@H](C)O)C(=O)N[C@@H](CCCCN)C(=O)N[C@@H](CC(N)=O)C(=O)N[C@@H](C)C(=O)N[C@@H](CC(C)C)C(=O)N[C@@H](CCCCN)C(=O)N[C@@H](CCCCN)C(=O)N[C@H](C(=O)N[C@@H](CC(N)=O)C(=O)N[C@@H](CCC(=O)O)C(=O)N[C@@H](C)C(=O)N[C@H](C(=O)N[C@@H](CO)C(=O)N[C@H](C(=O)N[C@@H](CC(C)C)C(=O)NCC(=O)N[C@@H](CC(N)=O)C(=O)NCC(=O)N[C@H](C(=O)N[C@@H](CCCNC(=N)N)C(=O)N[C@H](C(=O)N[C@@H](CC(C)C)C(=O)N[C@@H](C)C(=O)N[C@H](C(=O)N[C@@H](C)C(=O)N[C@H](C(=O)N[C@@H](CCCNC(=N)N)C(=O)N[C@@H](CCC(=O)O)C(=O)O)C(C)C)[C@@H](C)O)C(C)C)C(C)C)[C@@H](C)O)C(C)C)[C@@H](C)O` (H-LESEVTAIKNALKKTNEAVSTLGNGVRVLATAVRE-OH) are “Not Active” and 3.24 µM.
Regarding `CC[C@H](C)[C@H](NC(=O)[C@H](CCCNC(=N)N)NC(=O)[C@H](CC(N)=O)NC(=O)[C@H](CO)NC(=O)[C@H](CCC(N)=O)NC(=O)[C@H](CC(=O)O)NC(=O)[C@@H](NC(=O)[C@H](CC(C)C)NC(=O)[C@H](C)NC(=O)[C@H](CCC(N)=O)NC(=O)[C@H](CO)NC(=O)[C@H](CC(N)=O)NC(=O)[C@H](CCC(=O)O)NC(=O)[C@@H](NC(=O)[C@H](CO)NC(=O)[C@H](CCC(=O)O)NC(=O)[C@H](Cc1ccccc1)NC(=O)[C@@H](NC(=O)[C@H](CCC(N)=O)NC(=O)[C@H](CC(=O)O)NC(=O)[C@H](CC(C)C)NC(=O)[C@H](C)NC(=O)[C@@H](NC(=O)[C@@H](N)CC(N)=O)C(C)C)C(C)C)[C@@H](C)CC)C(C)C)C(=O)N[C@@H](CC(C)C)C(=O)N[C@@H](CO)C(=O)N[C@@H](CO)C(=O)N[C@@H](C)C(=O)O` (H-NVALDQVFESIENSQALVDQSNRILSSA-OH), the outcome in the data set filed under Mus musculus [1], in the data set filed under Mus musculus [2] and in the data set listed under Mus musculus [3] was inactive. The Activity entry in the data set on LLC-MK2 is reported as “Not Active”. Further, in the data set with Human metapneumovirus, the IC50 was more than 9 µM.
Regarding `CC[C@H](C)[C@H](NC(=O)[C@H](CCCNC(=N)N)NC(=O)[C@H](CC(N)=O)NC(=O)[C@H](CO)NC(=O)[C@H](CCC(N)=O)NC(=O)[C@H](CC(=O)O)NC(=O)[C@@H](NC(=O)[C@H](CC(C)C)NC(=O)[C@H](C)NC(=O)[C@H](CCC(N)=O)NC(=O)[C@H](CO)NC(=O)[C@H](CC(N)=O)NC(=O)[C@H](CCC(=O)O)NC(=O)[C@@H](NC(=O)[C@H](CO)NC(=O)[C@H](CCC(=O)O)NC(=O)[C@H](Cc1ccccc1)NC(=O)[C@@H](NC(=O)[C@H](CCC(N)=O)NC(=O)[C@H](CC(=O)O)NC(=O)[C@H](CC(C)C)NC(=O)[C@H](C)NC(=O)[C@@H](NC(=O)[C@H](CC(N)=O)NC(=O)[C@@H](N)Cc1ccccc1)C(C)C)C(C)C)[C@@H](C)CC)C(C)C)C(=O)N[C@@H](CC(C)C)C(=O)N[C@@H](CO)C(=O)N[C@@H](CO)C(=O)N[C@@H](C)C(=O)N[C@@H](CCC(=O)O)C(=O)N[C@@H](CCCCN)C(=O)NCC(=O)N[C@@H](CC(N)=O)C(=O)O` (H-FNVALDQVFESIENSQALVDQSNRILSSAEKGN-OH), in the data set on LLC-MK2, the Activity result was “Not Active”. The same compound had a concentration for half-maximal inhibition (IC50) in the data set with Human metapneumovirus of more than 9 µM.
As to `CC[C@H](C)[C@H](NC(=O)[C@H](CCCNC(=N)N)NC(=O)[C@H](CC(N)=O)NC(=O)[C@H](CO)NC(=O)[C@H](CCC(N)=O)NC(=O)[C@H](CC(=O)O)NC(=O)[C@@H](NC(=O)[C@H](CC(C)C)NC(=O)[C@H](C)NC(=O)[C@H](CCC(N)=O)NC(=O)[C@H](CO)NC(=O)[C@H](CC(N)=O)NC(=O)[C@H](CCC(=O)O)NC(=O)[C@@H](NC(=O)[C@H](CO)NC(=O)[C@H](CCC(=O)O)NC(=O)[C@H](Cc1ccccc1)NC(=O)[C@@H](NC(=O)[C@H](CCC(N)=O)NC(=O)[C@H](CC(=O)O)NC(=O)[C@H](CC(C)C)NC(=O)[C@H](C)NC(=O)[C@@H](NC(=O)[C@H](CC(N)=O)NC(=O)[C@@H](N)Cc1ccccc1)C(C)C)C(C)C)[C@@H](C)CC)C(C)C)C(=O)N[C@@H](CC(C)C)C(=O)N[C@@H](CO)C(=O)N[C@@H](CO)C(=O)N[C@@H](C)C(=O)N[C@@H](CCC(=O)O)C(=O)N[C@@H](CCCCN)C(=O)NCC(=O)N[C@@H](CC(N)=O)C(=O)N[C@H](C(=O)NCC(=O)O)[C@@H](C)O` (H-FNVALDQVFESIENSQALVDQSNRILSSAEKGNTG-OH), the Activity entry in the data set on LLC-MK2 is reported as “Not Active”. The compound further showed an IC50 in the data set with Human metapneumovirus of 1.52 µM.
